Assay results reported in ChEMBL document CHEMBL4622949, “A chalcone derivative binds a putative allosteric site of YopH: Inhibition of a virulence factor of Yersinia” (Bioorg Med Chem Lett, 2020).
pIC50, pKi: −log10 of the molar value.

Experiments:
[1] = biological target: Tyrosine-protein phosphatase YopH (Yersinia enterocolitica) (UniProt P15273); assay: Irreversible inhibition of Yersinia enterocolitica YopH assessed as enzyme recovery activity by dilution assay relative to control; set-up: scale not given: the % may be the effect or the level left
Summary of the method: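 Reversibility tested by preincubation and dilution: enzyme preincubated with inhibitor, then diluted, and recovered phosphatase activity expressed as a percentage of control.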

[2] = biological target: T1, Tyrosine-protein phosphatase YopH (Yersinia enterocolitica, UniProt P15273); assay: Inhibition of recombinant Yersinia enterocolitica YopH assessed as reduction in conversion of pNPP to nitrophenol and inorganic phosphate using pNPP as substrate by microplate reader assay
Summary of the method: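 Recombinant YopH phosphatase activity was measured in vitro. Values are the average of individual means ± SD from three independent experiments.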

[3] = biological target: T1, Tyrosine-protein phosphatase YopH; assay: Non-competitive mixed inhibition of Yersinia enterocolitica YopH assessed as inhibition constant
Summary of the method: (§1)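 Kinetic parameters were derived from Michaelis–Menten plots of YopH activity with and without inhibitor. Ki and α were obtained from a non-competitive mixed-inhibition analysis. Results are means ± SD of three independent experiments.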

[4] = biological target: T1, Tyrosine-protein phosphatase YopH; assay: Non-competitive mixed inhibition of Yersinia enterocolitica YopH assessed as inhibition constant for enzyme-substrate complex; summary of the method: as §1
[5] = biological target: T2, Tyrosine-protein phosphatase non-receptor type 22 (Homo sapiens, UniProt Q9Y2R2); assay: Inhibition of LYP (unknown origin) at 25 uM using pNPP as substrate relative to control
T2 sequence (Q9Y2R2 whole entry): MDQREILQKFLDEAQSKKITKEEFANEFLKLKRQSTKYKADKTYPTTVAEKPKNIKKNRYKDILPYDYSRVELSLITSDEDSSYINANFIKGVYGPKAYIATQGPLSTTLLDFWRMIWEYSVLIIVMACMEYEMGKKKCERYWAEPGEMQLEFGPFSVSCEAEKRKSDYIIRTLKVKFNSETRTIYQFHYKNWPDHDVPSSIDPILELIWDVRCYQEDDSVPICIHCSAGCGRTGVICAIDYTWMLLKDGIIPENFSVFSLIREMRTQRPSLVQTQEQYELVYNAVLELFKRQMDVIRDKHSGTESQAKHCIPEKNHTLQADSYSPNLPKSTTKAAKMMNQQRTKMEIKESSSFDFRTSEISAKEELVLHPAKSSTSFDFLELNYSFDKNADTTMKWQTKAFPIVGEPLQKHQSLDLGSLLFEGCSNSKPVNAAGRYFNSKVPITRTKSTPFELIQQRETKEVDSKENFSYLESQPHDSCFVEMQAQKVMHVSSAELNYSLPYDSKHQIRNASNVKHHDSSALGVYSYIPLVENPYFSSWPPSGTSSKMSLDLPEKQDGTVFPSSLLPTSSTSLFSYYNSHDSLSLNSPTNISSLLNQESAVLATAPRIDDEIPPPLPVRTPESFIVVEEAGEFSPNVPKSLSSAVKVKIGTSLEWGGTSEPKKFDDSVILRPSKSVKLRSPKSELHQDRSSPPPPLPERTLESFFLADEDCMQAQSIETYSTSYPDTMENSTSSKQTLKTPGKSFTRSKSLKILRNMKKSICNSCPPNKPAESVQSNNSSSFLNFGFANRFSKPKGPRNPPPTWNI

T1 sequence (P15273 whole entry): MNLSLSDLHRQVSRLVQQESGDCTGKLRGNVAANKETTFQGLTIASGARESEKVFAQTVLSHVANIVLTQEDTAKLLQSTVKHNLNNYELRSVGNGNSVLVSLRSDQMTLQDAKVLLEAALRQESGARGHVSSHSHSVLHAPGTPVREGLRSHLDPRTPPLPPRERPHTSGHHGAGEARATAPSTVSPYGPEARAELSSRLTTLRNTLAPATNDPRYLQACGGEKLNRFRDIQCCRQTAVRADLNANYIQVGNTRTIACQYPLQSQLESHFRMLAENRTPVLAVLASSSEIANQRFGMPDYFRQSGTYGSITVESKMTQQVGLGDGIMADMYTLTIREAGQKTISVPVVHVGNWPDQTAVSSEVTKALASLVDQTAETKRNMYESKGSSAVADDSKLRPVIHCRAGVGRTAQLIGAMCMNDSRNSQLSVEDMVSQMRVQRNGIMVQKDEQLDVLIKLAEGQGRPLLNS
Tyrosine-protein phosphatase YopH (Yersinia enterocolitica), sequence (P15273 whole entry): as above

Compound	inhibition at 25 µM [5] [%]	further results
O=C(/C=C/c1ccc(O)c(O)c1)O[C@@H](C(=O)O)[C@@H](OC(=O)/C=C/c1ccc(O)c(O)c1)C(=O)O [CICHORIC ACID]	–	Activity [1]: 0.6%; pIC50 [2]: 3.42; pKi [3]: 4.17; pKi [4]: 4.90
O=C(O)c1ccc(/C=C/C(=O)n2ccnc2)cc1	25.7	–
O=C(O)c1ccc(/C=C/C(=O)c2cccc(O)c2)cc1	7.9	–
COc1cccc(C(=O)/C=C/c2ccc(C(=O)O)cc2)c1	6.8	–
O=C(O)c1ccc(/C=C/C(=O)c2ccccc2)cc1	4.2	–
COc1ccc(OC)c(C(=O)/C=C/c2ccc(C(=O)O)cc2)c1	15.8	–
O=C(O)c1ccc(/C=C/C(=O)c2ccc(F)cc2)cc1	11.4	–
COc1ccccc1C(=O)/C=C/c1ccc(C(=O)O)cc1	13	–
COc1ccc(C(=O)/C=C/c2ccc(C(=O)O)cc2)c(OC)c1	3.9	–
COc1ccc(C(=O)/C=C/c2ccc(C(=O)O)cc2)cc1OC	4.2	–
